The text below walks through data of ChEMBL document CHEMBL1944515 (J Med Chem, 2012).

SMILES strings stand for the structures. Activity calls are given as the source filed them. The calls are words filed in the database; no cut-off is given here.

Data set [1] concerns HL-60. The experiment in a line: Cytotoxicity against human HL60 cells after 72 hrs by MTT assay. In kind it is functional, cell-based. To be noted: HL-60, 72 h. Background: Tetrazolium dyes change colour on reduction, which living cells bring about.
Data set [2] deals with LoVo. The experiment in a line: Cytotoxicity against human LoVo cells after 72 hrs by MTT assay. In kind it is functional, cell-based. An outline of the steps: (§1)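 Cells seeded at 8 × 10^3 per well and left 18 h at 37 °C, 5% CO2, then given fresh medium with compound at a range of concentrations for 72 h; DMSO at most 0.25% final. Viability read by MTT relative to 0.25% DMSO-treated cells. […] LoVoDoxo kept in Ham's F12 with 0.1 μg/mL doxorubicin; A549-T12 kept in DMEM with 12 nM paclitaxel.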

The test system of data set [3] is LoVo. The experiment in a line: Cytotoxicity against human doxorubicin-resistant LoVo cells after 72 hrs by MTT assay. It is filed as functional, cell-based. An outline of the steps:
as §1

In data set [4] the test system is LoVo. Kind of data set: Resistance ratio of IC50 for human doxorubicin-resistant LoVo cells to human LoVo cells. In kind it is functional.
The nature of data set [5]: Cytotoxicity against human A549-T12 cells after 72 hrs by MTT assay. In kind it is functional, cell-based. The settings on record: A549, 72 h. An outline of the steps:
as §1

Data set [6] deals with HeLa. The experiment in a line: Induction of cell cycle arrest in human HeLa cells assessed as increase in G2/M phase cells after 24 hrs by flow cytometry. It is filed as functional, cell-based. An outline of the steps:
(§2)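 5 × 10^5 exponentially growing HeLa cells were treated with 15–250 nM for 24 h, fixed in ice-cold 70% ethanol, then treated with lysis buffer containing RNase A and 0.1% Triton X-100. PI staining of DNA content, read by flow cytometry. Mean ± SEM of three independent experiments.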
(In general: A flow cytometer gives signals particle by particle.)

In data set [7] the test system is HeLa. Kind of data set: Induction of cell cycle arrest in human HeLa cells assessed as increase in G2/M phase cells at 30 nM after 24 hrs by flow cytometry. In kind it is functional, cell-based. An outline of the steps:
as §2

Data set [8] relates to HeLa. The experiment in a line: Induction of cell cycle arrest in human HeLa cells assessed as decrease in G1 phase cells at 15 to 250 nM after 24 hrs by flow cytometry. In kind it is functional, cell-based. An outline of the steps:
as §2

Data set [9] has as its system HeLa. The experiment in a line: Induction of cell cycle arrest in human HeLa cells assessed as decrease in S phase cells at 15 to 250 nM after 24 hrs by flow cytometry. It is filed as functional, cell-based. In short, it runs like this: as §2
Data set [10] concerns HeLa. The experiment in a line: Induction of cell cycle arrest in human HeLa cells assessed as increase in cyclin B1 expression at 50 to 100 nM after 24 to 48 hrs by Western blot analysis. It is filed as functional, cell-based. In short, it runs like this: (§3)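 HeLa cells were treated for 24 or 48 h, washed in ice-cold PBS and lysed on ice for 30 min; lysates were spun at 15000g, 4 °C. 20 μg protein per lane on SDS-PAGE (7.5–15%), then PVDF. Blocked overnight at 4 °C, primary antibodies 2 h at room temperature, peroxidase secondary 60 min, ECL detection. Blots were reprobed for β-actin as loading control.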

Data set [11] concerns HeLa. Kind of data set: Induction of apoptosis in human HeLa cells assessed as decrease in cdc25c level at 50 to 100 nM after 24 hrs by Western blot analysis. It is filed as functional, cell-based. To be noted: in the assay text read “48 hrs” for “24 hrs”. In short, it runs like this:
as §3

Data set [12] relates to HeLa. The experiment in a line: Induction of apoptosis in human HeLa cells assessed as viable cells at 100 nM after 48 hrs by FITC conjugated annexin-V/PI staining-based flow cytometry (reference value: 86.7%). The settings on record: read-out: Activity. It is filed as functional. In short, it runs like this:
(§4)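 Flow cytometry of HeLa cells after 24 or 48 h exposure, double-stained with annexin-V-FITC and propidium iodide. Excitation at 488 nm, emission at 525 nm (FITC) and 585 nm (PI). Quadrants scored as live, early apoptotic, late apoptotic or necrotic cells.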

For data set [13], the system named is HeLa. The experiment in a line: Induction of apoptosis in human HeLa cells assessed as early apoptotic cells at 100 nM after 48 hrs by FITC conjugated annexin-V/PI staining-based flow cytometry (reference value: 9.6%). It is filed as functional. In short, it runs like this:
as §4

Data set [14] has as its system HeLa. Kind of data set: Induction of apoptosis in human HeLa cells assessed as increase in annexin-V positive apoptotic cells after 24 to 48 hrs by FITC conjugated annexin-V/PI staining-based flow cytometry. In kind it is functional, cell-based. An outline of the steps: as §4
For data set [15], the system named is HeLa. Kind of data set: Induction of mitochondrial depolarization in human HeLa cells after 24 to 48 hrs by JC1-based fluorescent staining. It is filed as functional, cell-based. In short, it runs like this:
(§5)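 Mitochondrial membrane potential in HeLa cells after 24 or 48 h incubation, measured with the JC-1 dye by flow cytometry. Aggregates read as red (590 nm) and monomers as 530 nm; output is the percentage of depolarized cells. Mean ± SEM of three independent experiments.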

Data set [16] relates to HeLa. The experiment in a line: Induction of mitochondrial depolarization in human HeLa cells at 50 to 100 nM by JC1-based fluorescent staining. In kind it is functional, cell-based. To be noted: TDE = time-dependent effect. In short, it runs like this:
as §5

The test system of data set [17] is HeLa. Kind of data set: Induction of apoptosis in human HeLa cells assessed as decrease in XIAP protein expression at 50 to 100 nM after 24 to 48 hrs by Western blot analysis. It is filed as functional, cell-based. In short, it runs like this:
as §3
In general terms: A western blot detects proteins with antibodies after separation by electrophoresis.

The subject of data set [18] is Mus musculus. The experiment in a line: Toxicity in BALB/c nude mouse assessed as change in body weight at 100 mg/kg, ip administered on days 0,2 and 4 measured after 1 week relative to control. In kind it is organism-based. The arrangement: dose 100 mg/kg, route intraperitoneal. The settings on record: in vivo, 168 h. An outline of the steps:
(§6)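 HT-29 cells in log phase, resuspended in serum-free RPMI 1640 at 1 × 10^7 cells/mL, inoculated 0.2 mL subcutaneously in the back of nude mice. At ~300 mm3, 18 mice were randomized to vehicle or two treatment groups. Dosing: 100 mg/kg in DMSO, ip at 0.01 mL/g, on days 0, 2 and 4. Tumor volume by caliper as (LW2)/2 and body weight recorded; n = 6 per group, mean ± SEM.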

The subject of data set [19] is HT-29. Kind of data set: Anticancer activity against human HT-29 cells xenografted in BALB/c nude mouse assessed as reduction in tumor volume at 100 mg/kg, ip administered on days 0,2 and 4 measured on day 24 relative to vehicle treated control. In kind it is functional. Further details: scale not given: the % may be the effect or the level left. The settings on record: route intraperitoneal. An outline of the steps:
as §6

Data set [20] deals with T1, M-phase inducer phosphatase 3 (Homo sapiens) (UniProt P30307).
T1 sequence (whole entry): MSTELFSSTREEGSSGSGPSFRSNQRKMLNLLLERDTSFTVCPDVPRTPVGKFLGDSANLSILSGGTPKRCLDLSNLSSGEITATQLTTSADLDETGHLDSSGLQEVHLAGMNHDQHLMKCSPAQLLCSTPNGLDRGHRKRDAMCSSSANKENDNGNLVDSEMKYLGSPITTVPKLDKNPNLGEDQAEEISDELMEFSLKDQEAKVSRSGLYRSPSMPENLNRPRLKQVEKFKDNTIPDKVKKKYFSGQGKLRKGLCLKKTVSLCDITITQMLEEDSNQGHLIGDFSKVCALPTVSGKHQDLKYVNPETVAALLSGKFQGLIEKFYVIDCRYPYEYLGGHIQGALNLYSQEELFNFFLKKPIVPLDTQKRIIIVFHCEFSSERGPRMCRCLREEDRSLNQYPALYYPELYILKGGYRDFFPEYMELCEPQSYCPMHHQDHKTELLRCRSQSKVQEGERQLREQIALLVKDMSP
Kind of data set: Induction of cdc25c phosphorylation in human HeLa cells at 50 to 100 nM after 24 hrs by Western blot analysis.

The target of data set [21] is T1, M-phase inducer phosphatase 3 (Homo sapiens). Kind of data set: Induction of cdc2 (Tyr15) dephosphorylation in human HeLa cells at 50 to 100 nM after 24 hrs by Western blot analysis.

With `CCOc1ccc(-c2nnnn2-c2cc(OC)c(OC)c(OC)c2)cc1`, the IC50 in data set [1] amounted to 1.3 nM; in [2], 1.1 nM; in data set [3], 0.7 nM; in data set [5], 8.2 nM. In data set [4], the “Ratio IC50” value stood at 0.64. Also, the Activity entry in data set [6] is “Dose-dependent effect”; in data set [13] it was 34.4%; in [14] it was “Dose-dependent effect”; in data set [15], “Dose-dependent effect”; in [16], “tde”; in [18], “Non-toxic”. Also, the Activity in data set [19] was 66%. Also, the result in data set [7], in data set [8], in [9], in data set [10], in [11] and in data set [17] was Active. Also, the viability at 0.1 µM in data set [12] was 36.1%. Moreover, the induction result in data set [20] and in data set [21] was “Active” throughout.

By IC50 is commonly meant the point on the concentration scale where inhibition reaches its midpoint.
